Active and inactive are the calls of the source. No cut-off for these calls is given here.
Experiments:
Mus musculus [1] = species: Mus musculus; assay: Binding affinity to mouse PTEN mRNA assessed as melting temperature
Procedure, shortened: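 Tm of ASO–RNA duplex, i.e. melting temperature of the ASO hybridised to its complementary RNA.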

bEND = assay: Reduction in mouse PTEN mRNA level expressed in mouse bEND cells; assay type: functional, cell-based
Procedure, shortened: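 bEND mouse brain endothelial cells transfected with ASO using lipofectin; PTEN mRNA reduction measured over a dose range; IC50 taken from dose-response curves.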

Mus musculus [2] = assay: Reduction of PTEN mRNA level in ip dosed BALB/c mouse liver after 72 hrs; assay type: functional
Mus musculus [3] = assay: Hepatotoxicity in BALB/c mouse assessed as increase in liver ALT level at 35 mg/kg, ip after 72 hrs; assay type: toxicity, organism-based; design: dose 35 mg/kg, route intraperitoneal; details: in vivo
Procedure, shortened: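 Single ip injection of 35 mg/kg ASO into male Balb/c mice, 6 weeks old, n = 4 per group, saline control; sacrificed 72 h after dosing and ALT recorded; ANOVA with Tukey's post hoc test.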

Mus musculus [4] = assay: Hepatotoxicity in BALB/c mouse assessed as increase in liver ALT level at 60 mg/kg, ip after 72 hrs; assay type: toxicity, organism-based; design: dose 60 mg/kg, route intraperitoneal; details: in vivo
Mus musculus [5] = assay: Reduction of PTEN mRNA level in BALB/c mouse liver at 37 mg/kg, ip after 72 hrs; assay type: functional, organism-based; design: dose 37 mg/kg
Mus musculus [6] = assay: Reduction of PTEN mRNA level in BALB/c mouse liver at 60 mg/kg, ip after 72 hrs; assay type: functional, organism-based; design: dose 60 mg/kg

| Tm (Mus musculus [1]) | IC50 (bEND) | SMILES | ED50 (Mus musculus [2]) | Activity (Mus musculus [3]) | other results |
| --- | --- | --- | --- | --- | --- |
| 56.9 °C | 6 nM | COC[C@H]1O[C@H]2[C@H](n3cc(C)c(N)nc3=O)O[C@]1(COP(O)(=S)O[C@H]1[C@H]3O[C@H](COC)[C@]1(COP(O)(=S)O[C@H]1C[C@H](n4cc(C)c(=O)[nH]c4=O)O[C@@H]1COP(O)(=S)O[C@H]1[C@@H](O)[C@H](n4cnc5c4N=CNC5N)O[C@@H]1COP(O)(=S)O[C@H]1[C@@H](O)[C@H](n4cnc5c(=O)[nH]c(N)nc54)O[C@@H]1COP(O)(=S)O[C@H]1[C@@H](O)[C@H](n4ccc(N)nc4=O)O[C@@H]1COP(O)(=S)O[C@H]1[C@@H](O)[C@H](n4cnc5c(N)ncnc54)O[C@@H]1COP(O)(=S)O[C@H]1[C@@H](O)[C@H](n4ccc(N)nc4=O)O[C@@H]1COP(O)(=S)O[C@H]1C[C@H](n4cc(C)c(=O)[nH]c4=O)O[C@@H]1COP(O)(=S)O[C@H]1[C@@H](O)[C@H](n4cnc5c(=O)[nH]c(N)nc54)O[C@@H]1COP(O)(=S)O[C@H]1[C@@H](O)[C@H](n4cnc5c(=O)[nH]c(N)nc54)O[C@@H]1COP(O)(=S)O[C@H]1[C@@H](O)[C@H](n4ccc(N)nc4=O)O[C@@H]1COP(O)(=S)O[C@H]1[C@H]4O[C@H](COC)[C@]1(COP(O)(=S)O[C@H]1[C@H]5O[C@H](COC)[C@]1(CO)O[C@H]5n1ccc(=O)[nH]c1=O)O[C@H]4n1cc(C)c(N)nc1=O)O[C@H]3n1ccc(=O)[nH]c1=O)[C@H]2O (some centres undefined) | 29 mg/kg |  |  |
| 50.8 °C | > 20 nM | COCCO[C@@H]1[C@H](O)[C@@H](COP(O)(=S)O[C@H]2[C@@H](OCCOC)[C@H](n3ccc(=O)[nH]c3=O)O[C@@H]2COP(O)(=S)O[C@H]2C[C@H](n3cc(C)c(=O)[nH]c3=O)O[C@@H]2COP(O)(=S)O[C@H]2[C@@H](O)[C@H](n3cnc4c3N=CNC4N)O[C@@H]2COP(O)(=S)O[C@H]2[C@@H](O)[C@H](n3cnc4c(=O)[nH]c(N)nc43)O[C@@H]2COP(O)(=S)O[C@H]2[C@@H](O)[C@H](n3ccc(N)nc3=O)O[C@@H]2COP(O)(=S)O[C@H]2[C@@H](O)[C@H](n3cnc4c(N)ncnc43)O[C@@H]2COP(O)(=S)O[C@H]2[C@@H](O)[C@H](n3ccc(N)nc3=O)O[C@@H]2COP(O)(=S)O[C@H]2[C@@H](O)[C@H](n3cc(C)c(=O)[nH]c3=O)O[C@@H]2COP(O)(=S)O[C@H]2[C@@H](O)[C@H](n3cnc4c(=O)[nH]c(N)nc43)O[C@@H]2COP(O)(=S)O[C@H]2[C@@H](O)[C@H](n3cnc4c(=O)[nH]c(N)nc43)O[C@@H]2COP(O)(=S)O[C@H]2[C@@H](O)[C@H](n3ccc(N)nc3=O)O[C@@H]2COP(O)(=S)O[C@H]2[C@@H](OCCOC)[C@H](n3cc(C)c(N)nc3=O)O[C@@H]2COP(O)(=S)O[C@H]2[C@@H](OCCOC)[C@H](n3ccc(=O)[nH]c3=O)O[C@@H]2COP(=O)(O)O)O[C@H]1n1cc(C)c(N)nc1=O (some centres undefined) | > 45 mg/kg |  |  |
| 57.6 °C | 5 nM | COC[C@@H]1O[C@H]2[C@H](n3cc(C)c(N)nc3=O)O[C@]1(COP(O)(=S)O[C@H]1[C@H]3O[C@@H](COC)[C@]1(COP(O)(=S)O[C@H]1C[C@H](n4cc(C)c(=O)[nH]c4=O)O[C@@H]1COP(O)(=S)O[C@H]1[C@@H](O)[C@H](n4cnc5c4N=CNC5N)O[C@@H]1COP(O)(=S)O[C@H]1[C@@H](O)[C@H](n4cnc5c(=O)[nH]c(N)nc54)O[C@@H]1COP(O)(=S)O[C@H]1[C@@H](O)[C@H](n4ccc(N)nc4=O)O[C@@H]1COP(O)(=S)O[C@H]1[C@@H](O)[C@H](n4cnc5c(N)ncnc54)O[C@@H]1COP(O)(=S)O[C@H]1[C@@H](O)[C@H](n4ccc(N)nc4=O)O[C@@H]1COP(O)(=S)O[C@H]1[C@@H](O)[C@H](n4cc(C)c(=O)[nH]c4=O)O[C@@H]1COP(O)(=S)O[C@H]1[C@@H](O)[C@H](n4cnc5c(=O)[nH]c(N)nc54)O[C@@H]1COP(O)(=S)O[C@H]1[C@@H](O)[C@H](n4cnc5c(=O)[nH]c(N)nc54)O[C@@H]1COP(O)(=S)O[C@H]1[C@@H](O)[C@H](n4ccc(N)nc4=O)O[C@@H]1COP(O)(=S)O[C@H]1[C@H]4O[C@@H](COC)[C@]1(COP(O)(=S)O[C@H]1[C@H]5O[C@@H](COC)[C@]1(CO)O[C@H]5n1ccc(=O)[nH]c1=O)O[C@H]4n1cc(C)c(N)nc1=O)O[C@H]3n1ccc(=O)[nH]c1=O)[C@H]2O (some centres undefined) | 25 mg/kg |  |  |

The next lines start with the compound.

| SMILES | Tm (Mus musculus [1]) | IC50 (bEND) | ED50 (Mus musculus [2]) | Activity (Mus musculus [3]) | other results |
| --- | --- | --- | --- | --- | --- |
| COC[C@@H]1O[C@H]2[C@H](n3ccc(=O)[nH]c3=O)O[C@]1(COP(O)(=S)O[C@@H]1[C@H]3O[C@H](COC)[C@]1(COP(O)(=S)OC[C@H]1O[C@@H](n4cnc5c(N)ncnc54)[C@H](O)[C@@H]1OP(O)(=S)OC[C@H]1O[C@@H](n4cc(C)c(=O)[nH]c4=O)[C@H](O)[C@@H]1OP(O)(=S)OC[C@H]1O[C@@H](n4cnc5c(=O)[nH]c(N)nc54)[C@H](O)[C@@H]1OP(O)(=S)OC[C@H]1O[C@@H](n4cnc5c(=O)[nH]c(N)nc54)[C@H](O)[C@@H]1OP(O)(=S)OC[C@H]1O[C@@H](n4ccc(N)nc4=O)[C@H](O)[C@@H]1OP(O)(=S)OC[C@H]1O[C@@H](n4cc(C)c(=O)[nH]c4=O)[C@H](O)[C@@H]1OP(O)(=S)OC[C@H]1O[C@@H](n4cnc5c(=O)[nH]c(N)nc54)[C@H](O)[C@@H]1OP(O)(=S)OC[C@H]1O[C@@H](n4ccc(N)nc4=O)[C@H](O)[C@@H]1OP(O)(=S)OC[C@H]1O[C@@H](n4cnc5c(N)ncnc54)[C@H](O)[C@@H]1OP(O)(=S)OC[C@H]1O[C@@H](n4cnc5c(=O)[nH]c(N)nc54)[C@H](O)[C@@H]1OP(O)(=S)OC[C@]14O[C@@H](n5ccc(N)nc5=O)[C@H](O[C@H]1COC)[C@@H]4OP(O)(=S)OC[C@]14O[C@@H](n5ccc(=O)[nH]c5=O)[C@H](O[C@H]1COC)[C@@H]4O)O[C@H]3n1ccc(N)nc1=O)[C@H]2O (some centres undefined) |  |  |  | Non-toxic |  |
| Cc1cn([C@@H]2O[C@@]3(COP(O)(=S)O[C@H]4[C@H]5OC[C@]4(COP(O)(=S)O[C@@H]4[C@H](O)[C@@H](COP(O)(=S)O[C@H]6[C@@H](O)[C@H](n7cnc8c(=O)[nH]c(N)nc87)O[C@@H]6COP(O)(=S)O[C@H]6[C@@H](O)[C@H](n7ccc(N)nc7=O)O[C@@H]6COP(O)(=S)O[C@H]6[C@@H](O)[C@H](n7ccc(N)nc7=O)O[C@@H]6COP(O)(=S)O[C@H]6C[C@H](n7cc(C)c(=O)[nH]c7=O)O[C@@H]6COP(O)(=S)O[C@H]6[C@@H](O)[C@H](n7ccc(N)nc7=O)O[C@@H]6COP(O)(=S)O[C@H]6C[C@H](n7cc(C)c(=O)[nH]c7=O)O[C@@H]6COP(O)(=S)O[C@H]6[C@@H](O)[C@H](n7cnc8c(=O)[nH]c(N)nc87)O[C@@H]6COP(O)(=S)O[C@H]6[C@@H](O)[C@H](n7cnc8c(=O)[nH]c(N)nc87)O[C@@H]6COP(O)(=S)O[C@H]6[C@@H](O)[C@H](n7cnc8c(N)ncnc87)O[C@@H]6COP(O)(=S)O[C@H]6[C@H]7OC[C@]6(COP(O)(=S)O[C@H]6[C@H]8OC[C@]6(COP(O)(=S)O[C@H]6[C@H]9OC[C@]6(CO)O[C@H]9n6cc(C)c(=O)[nH]c6=O)O[C@H]8n6cc(C)c(=O)[nH]c6=O)O[C@H]7n6cc(C)c(=O)[nH]c6=O)O[C@H]4n4cnc6c(N)ncnc64)O[C@H]5n4cc(C)c(=O)[nH]c4=O)CO[C@@H]2[C@@H]3OP(O)(=S)OC[C@@]23CO[C@@H]([C@H](n4cnc5c(=O)[nH]c(N)nc54)O2)[C@@H]3O)c(=O)nc1N (some centres undefined) |  |  |  |  | Activity (Mus musculus [4]): Non-toxic; Activity (Mus musculus [5]): Active; Activity (Mus musculus [6]): Active |
| COC[C@H]1O[C@H]2[C@H](n3ccc(=O)[nH]c3=O)O[C@]1(COP(O)(=S)O[C@H]1[C@H]3O[C@H](COC)[C@]1(COP(O)(=S)OC[C@H]1O[C@@H](n4cnc5c(N)ncnc54)[C@H](O)[C@@H]1OP(O)(=S)OC[C@H]1O[C@@H](n4cc(C)c(=O)[nH]c4=O)[C@H](O)[C@@H]1OP(O)(=S)OC[C@H]1O[C@@H](n4cnc5c(=O)[nH]c(N)nc54)[C@H](O)[C@@H]1OP(O)(=S)OC[C@H]1O[C@@H](n4cnc5c(=O)[nH]c(N)nc54)[C@H](O)[C@@H]1OP(O)(=S)OC[C@H]1O[C@@H](n4ccc(N)nc4=O)[C@H](O)[C@@H]1OP(O)(=S)OC[C@H]1O[C@@H](n4cc(C)c(=O)[nH]c4=O)[C@H](O)[C@@H]1OP(O)(=S)OC[C@H]1O[C@@H](n4cnc5c(=O)[nH]c(N)nc54)[C@H](O)[C@@H]1OP(O)(=S)OC[C@H]1O[C@@H](n4ccc(N)nc4=O)[C@H](O)[C@@H]1OP(O)(=S)OC[C@H]1O[C@@H](n4cnc5c(N)ncnc54)[C@H](O)[C@@H]1OP(O)(=S)OC[C@H]1O[C@@H](n4cnc5c(=O)[nH]c(N)nc54)[C@H](O)[C@@H]1OP(O)(=S)OC[C@]14O[C@@H](n5ccc(N)nc5=O)[C@H](O[C@@H]1COC)[C@@H]4OP(O)(=S)OC[C@]14O[C@@H](n5ccc(=O)[nH]c5=O)[C@H](O[C@@H]1COC)[C@@H]4O)O[C@H]3n1ccc(N)nc1=O)[C@H]2O (some centres undefined) |  |  |  | Non-toxic |  |
